Data published in ChEMBL document CHEMBL5357066, “Development of Novel Membrane Disrupting Lipoguanidine Compounds Sensitizing Gram-Negative Bacteria to Antibiotics” (ACS Med Chem Lett, 2024).
Converted amounts (≈) assume the structure as drawn.

What was measured:
Staphylococcus aureus [1] = assay: Antibacterial activity against methicillin sensitive Staphylococcus aureus 1199B assessed as bacterial growth inhibition incubated for overnight by microbroth dilution method; type: functional
Summary of the method: (§1)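 Microbroth dilution in Tryptic Soy Broth. DMSO stocks were diluted in TSB as 2-fold series. Overnight TSB cultures were back-diluted to OD 0.01 and mixed 1:1 with compound. Incubation was overnight at 37 °C. MIC is the lowest concentration with no visible growth (<0.1 OD600). DMSO at equivalent concentrations was checked.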

Acinetobacter baumannii [2] = assay: Antibacterial activity against Acinetobacter baumannii AYE assessed as bacterial growth inhibition incubated for overnight by microbroth dilution method; type: functional
Summary of the method: (§2)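 Broth microdilution in Tryptic Soy Broth. DMSO stocks were diluted in TSB as 2-fold series. Overnight TSB cultures were back-diluted to OD 0.01 and mixed 1:1 with compound. Incubation was overnight at 37 °C. MIC was the lowest concentration without visible growth (<0.1 OD600). DMSO vehicle was checked at equivalent concentrations.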

Staphylococcus aureus [3] = assay: Antibacterial activity against methicillin sensitive Staphylococcus aureus ATCC 9144 assessed as bacterial growth inhibition incubated for overnight by microbroth dilution method; type: functional; summary of the method: as §1
Acinetobacter baumannii [4] = assay: Synergistic antibacterial activity against Acinetobacter baumannii ATCC 17978 assessed as rifampicin MIC at <=0.25 times MIC incubated for overnight by microbroth dilution checkerboard assay; type: functional
Summary of the method: (§3)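 Checkerboard microdilution under MIC conditions (TSB, overnight, 37 °C). Two-fold series of each agent were combined on one plate before bacteria were added, and single-agent MICs were measured on the same plate. FIC = sum of combination MIC/alone MIC for each agent, taken from the most synergistic well. Three independent repeats, mean ± SD. ≤0.5 was taken as strong synergy and 0.5–<1 as weak.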

Pseudomonas aeruginosa [5] = assay: Antibacterial activity against Pseudomonas aeruginosa NCTC 13437 assessed as bacterial growth inhibition incubated for overnight by microbroth dilution method; type: functional; summary of the method: as §2
Pseudomonas aeruginosa [6] = assay: Synergistic antibacterial activity against Pseudomonas aeruginosa NCTC 13437 assessed as bacterial growth inhibition incubated for overnight in presence of PBMN by microbroth dilution method relative to control; type: functional
Summary of the method: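 Adapted broth microdilution in TSB. The test compound was in a 2-fold dilution series, with PMBN added at a fixed 30 µg/mL. Bacteria at OD 0.02 were added, and plates were incubated overnight at 37 °C. Growth/no growth was read as for the MIC (<0.1 OD600).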

Acinetobacter baumannii [7] = assay: Antibacterial activity against Acinetobacter baumannii ATCC 17978 assessed as bacterial growth inhibition incubated for overnight by microbroth dilution method; type: functional; summary of the method: as §2
Acinetobacter baumannii [8] = assay: Synergistic antibacterial activity against Acinetobacter baumannii ATCC 17978 assessed as fold change in rifampicin MIC at <=0.25 times MIC incubated for overnight by microbroth dilution checkerboard assay relative to rifampicin alone; type: functional; summary of the method: as §3
Pseudomonas aeruginosa [9] = assay: Antibacterial activity against Pseudomonas aeruginosa PAO1 assessed as bacterial growth inhibition incubated for overnight by microbroth dilution method; type: functional; summary of the method: as §2
Pseudomonas aeruginosa [10] = assay: Synergistic antibacterial activity against Pseudomonas aeruginosa NCTC 13437 assessed as rifampicin MIC at <=0.25 times MIC incubated for overnight by microbroth dilution checkerboard assay; type: functional
Summary of the method: (§4)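 Checkerboard microdilution in Tryptic Soy Broth, run like the MIC assay. Overnight TSB cultures were back-diluted to OD 0.01 and added 1:1 to the combined two-fold series of both agents, then incubated overnight at 37 °C. Growth/no-growth was called at <0.1 OD600. MICs alone were read on the same plates. FIC index came from the most synergistic well; three independent repeats, mean ± SD.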

Klebsiella pneumoniae [11] = assay: Antibacterial activity against Klebsiella pneumoniae M6 assessed as bacterial growth inhibition incubated for overnight by microbroth dilution method
Acinetobacter baumannii [12] = assay: Synergistic antibacterial activity against Acinetobacter baumannii AYE assessed as rifampicin MIC at <=0.25 times MIC incubated for overnight by microbroth dilution checkerboard assay; type: functional; summary of the method: as §3
Enterococcus faecalis [13] = assay: Antibacterial activity against vancomycin sensitive Enterococcus faecalis NCTC 775 assessed as bacterial growth inhibition incubated for overnight by microbroth dilution method
Staphylococcus aureus [14] = assay: Antibacterial activity against methicillin resistant Staphylococcus aureus NCTC 13616 assessed as bacterial growth inhibition incubated for overnight by microbroth dilution method; type: functional; summary of the method: as §1
Klebsiella pneumoniae [15] = assay: Synergistic antibacterial activity against Klebsiella pneumoniae NCTC 13368 assessed as fold change in rifampicin MIC at <=0.25 times MIC incubated for overnight by microbroth dilution checkerboard assay relative to rifampicin alone; type: functional
Summary of the method: (§5)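 Checkerboard run under the MIC conditions (TSB, overnight, 37 °C). Antibiotic and lipoguanidine 2-fold series were combined on one plate before bacteria were added. Growth/no-growth was scored as for the MIC (<0.1 OD600). Single-agent MICs were measured on the same plates. Three independent repeats were done.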

Klebsiella pneumoniae [16] = assay: Antibacterial activity against ESBL Klebsiella pneumoniae NCTC 13368 assessed as bacterial growth inhibition incubated for overnight by microbroth dilution method
Escherichia coli [17] = assay: Antibacterial activity against Escherichia coli NCTC 12923 assessed as bacterial growth inhibition incubated for overnight by microbroth dilution method; type: functional; summary of the method: as §2
Escherichia coli [18] = assay: Synergistic antibacterial activity against Escherichia coli NCTC 12923 assessed as rifampicin MIC at <=0.25 times MIC incubated for overnight by microbroth dilution checkerboard assay; type: functional; summary of the method: as §3
Klebsiella pneumoniae [19] = assay: Synergistic antibacterial activity against […] Klebsiella pneumoniae M6 assessed as rifampicin MIC at <=0.25 times MIC incubated for overnight by microbroth dilution checkerboard assay; type: functional; summary of the method: as §5
Pseudomonas aeruginosa [20] = assay: Synergistic antibacterial activity against Pseudomonas aeruginosa PAO1 assessed as rifampicin MIC at <=0.25 times MIC incubated for overnight by microbroth dilution checkerboard assay; type: functional; summary of the method: as §4
Klebsiella pneumoniae [21] = assay: Synergistic antibacterial activity against Klebsiella pneumoniae NCTC 13368 assessed as rifampicin MIC at <=0.25 times MIC incubated for overnight by microbroth dilution checkerboard assay; type: functional; summary of the method: as §3
Pseudomonas aeruginosa [22] = assay: Synergistic antibacterial activity against Pseudomonas aeruginosa NCTC 13437 assessed as fold change in rifampicin MIC at <=0.25 times MIC incubated for overnight by microbroth dilution checkerboard assay relative to rifampicin alone; type: functional; summary of the method: as §4
Acinetobacter baumannii [23] = assay: Synergistic antibacterial activity against Acinetobacter baumannii AYE assessed as fold change in rifampicin MIC at <=0.25 times MIC incubated for overnight by microbroth dilution checkerboard assay relative to rifampicin alone; type: functional; summary of the method: as §3
Staphylococcus aureus [24] = assay: Antibacterial activity against methicillin resistant Staphylococcus aureus USA 300 assessed as bacterial growth inhibition incubated for overnight by microbroth dilution method; type: functional; summary of the method: as §1
Enterococcus faecalis [25] = assay: Antibacterial activity against vancomycin resistant Enterococcus faecalis NCTC 12201 assessed as bacterial growth inhibition incubated for overnight by microbroth dilution method; type: functional; summary of the method: as §1
Escherichia coli [26] = assay: Synergistic antibacterial activity against Escherichia coli NCTC 12923 assessed as fold change in rifampicin MIC at <=0.25 times MIC incubated for overnight by microbroth dilution checkerboard assay relative to rifampicin alone; type: functional; summary of the method: as §3
Pseudomonas aeruginosa [27] = assay: Synergistic antibacterial activity against Pseudomonas aeruginosa PAO1 assessed as fold change in rifampicin MIC at <=0.25 times MIC incubated for overnight by microbroth dilution checkerboard assay relative to rifampicin alone; type: functional; summary of the method: as §4
Enterococcus faecium = assay: Antibacterial activity against vancomycin resistant Enterococcus faecium NCTC 12204 assessed as bacterial growth inhibition incubated for overnight by microbroth dilution method; type: functional; summary of the method: as §1

Row | Structure (SMILES) | MIC (Staphylococcus aureus [1]) [µg/mL] | MIC (Acinetobacter baumannii [2]) [µg/mL] | MIC (Staphylococcus aureus [3]) [µg/mL] | MIC (Acinetobacter baumannii [4]) [µg/mL] | MIC (Pseudomonas aeruginosa [5]) [µg/mL] | MIC (Acinetobacter baumannii [7]) [µg/mL] | fold change (FC) (Acinetobacter baumannii [8]) | MIC (Pseudomonas aeruginosa [9]) [µg/mL] | MIC (Pseudomonas aeruginosa [10]) [µg/mL] | MIC (Klebsiella pneumoniae [11]) [µg/mL] | MIC (Acinetobacter baumannii [12]) [µg/mL] | MIC (Enterococcus faecalis [13]) [µg/mL] | MIC (Staphylococcus aureus [14]) [µg/mL] | fold change (FC) (Klebsiella pneumoniae [15]) | MIC (Klebsiella pneumoniae [16]) [µg/mL] | MIC (Escherichia coli [17]) [µg/mL] | MIC (Escherichia coli [18]) [µg/mL] | MIC (Klebsiella pneumoniae [19]) [µg/mL] | MIC (Pseudomonas aeruginosa [20]) [µg/mL] | MIC (Klebsiella pneumoniae [21]) [µg/mL] | also measured
1 | CCCCCCCCCCCCNC(=N)NCCCCN | 4 (≈ 13.4 µM) | > 128 | 2 (≈ 6.7 µM) | ≤ 0.125 | 64 (≈ 214 µM) | 128 (≈ 429 µM) | >=4 | > 128 | ≤ 0.125 | > 128 | ≤ 0.125 | 8 (≈ 26.8 µM) | 4 (≈ 13.4 µM) | >=4 | > 128 | 16 (≈ 53.6 µM) | ≤ 0.125 | ≤ 0.125 | ≤ 0.125 | 0.25 | inhibition (INH) (Pseudomonas aeruginosa [6]): <20%; fold change (FC) (Pseudomonas aeruginosa [22]): >=4; fold change (FC) (Acinetobacter baumannii [23]): >=4; MIC (Staphylococcus aureus [24]): 4 µg/mL (≈ 13.4 µM); MIC (Enterococcus faecalis [25]): 16 µg/mL (≈ 53.6 µM); fold change (FC) (Escherichia coli [26]): >=4; fold change (FC) (Pseudomonas aeruginosa [27]): >=4; MIC (Enterococcus faecium): 16 µg/mL (≈ 53.6 µM)
2 | CCCCC/C=C\C/C=C\CCCCCCCCNC(=N)NCCCCN | 16 (≈ 42.3 µM) | 8 (≈ 21.1 µM) | 8 (≈ 21.1 µM) | 0.5 | > 64 | 8 (≈ 21.1 µM) | >=4 | 16 (≈ 42.3 µM) | 16 | 8 (≈ 21.1 µM) | 0.25 | 32 (≈ 84.5 µM) | 16 (≈ 42.3 µM) | 0 | 16 (≈ 42.3 µM) | 4 (≈ 10.6 µM) | 8 | 4 | 16 | 16 | fold change (FC) (Pseudomonas aeruginosa [22]): 0; fold change (FC) (Acinetobacter baumannii [23]): >=4; MIC (Staphylococcus aureus [24]): 8 µg/mL (≈ 21.1 µM); MIC (Enterococcus faecalis [25]): 16 µg/mL (≈ 42.3 µM); fold change (FC) (Escherichia coli [26]): 0; fold change (FC) (Pseudomonas aeruginosa [27]): 0; MIC (Enterococcus faecium): 16 µg/mL (≈ 42.3 µM)
3 | CC/C=C\C/C=C\C/C=C\CCCCCCCCNC(=N)NCCCCN | 8 (≈ 21.2 µM) | 128 (≈ 340 µM) | 8 (≈ 21.2 µM) | ≤ 0.125 | > 128 | 128 (≈ 340 µM) | >=4 | > 128 | 16 | 128 (≈ 340 µM) | ≤ 0.125 | 8 (≈ 21.2 µM) | 8 (≈ 21.2 µM) | >=4 | > 128 | 32 (≈ 85 µM) | 1 | ≤ 0.125 | 16 | ≤ 0.125 | fold change (FC) (Pseudomonas aeruginosa [22]): 0; fold change (FC) (Acinetobacter baumannii [23]): >=4; MIC (Staphylococcus aureus [24]): 4 µg/mL (≈ 10.6 µM); MIC (Enterococcus faecalis [25]): 8 µg/mL (≈ 21.2 µM); fold change (FC) (Escherichia coli [26]): >=4; fold change (FC) (Pseudomonas aeruginosa [27]): 0; MIC (Enterococcus faecium): 8 µg/mL (≈ 21.2 µM)
4 | CCCCCCCC/C=C\CCCCCCCCNC(=N)NCCCCN | 4 (≈ 10.5 µM) | 16 (≈ 42 µM) | 4 (≈ 10.5 µM) | ≤ 0.125 | > 128 | 8 (≈ 21 µM) | >=4 | 128 (≈ 336 µM) | 16 | 8 (≈ 21 µM) | ≤ 0.125 | 4 (≈ 10.5 µM) | 4 (≈ 10.5 µM) | >=4 | 128 (≈ 336 µM) | 8 (≈ 21 µM) | 8 | 16 | 16 | ≤ 0.125 | inhibition (INH) (Pseudomonas aeruginosa [6]): <20%; fold change (FC) (Pseudomonas aeruginosa [22]): 0; fold change (FC) (Acinetobacter baumannii [23]): >=4; MIC (Staphylococcus aureus [24]): 2 µg/mL (≈ 5.25 µM); MIC (Enterococcus faecalis [25]): 4 µg/mL (≈ 10.5 µM); fold change (FC) (Escherichia coli [26]): 0; fold change (FC) (Pseudomonas aeruginosa [27]): 0; MIC (Enterococcus faecium): 4 µg/mL (≈ 10.5 µM)
5 | CCCCCCCC/C=C\CCCCCCCCNC(=N)NCCCCNC(=N)N | 2 (≈ 4.73 µM) | 32 (≈ 75.7 µM) | 4 (≈ 9.46 µM) | ≤ 0.125 | > 128 | 8 (≈ 18.9 µM) | >=4 | 128 (≈ 303 µM) | 16 | 16 (≈ 37.9 µM) | ≤ 0.125 | 2 (≈ 4.73 µM) | 2 (≈ 4.73 µM) | >=4 | 128 (≈ 303 µM) | 8 (≈ 18.9 µM) | 8 | 2 | 16 | ≤ 0.125 | inhibition (INH) (Pseudomonas aeruginosa [6]): <20%; fold change (FC) (Pseudomonas aeruginosa [22]): 0; fold change (FC) (Acinetobacter baumannii [23]): >=4; MIC (Staphylococcus aureus [24]): 2 µg/mL (≈ 4.73 µM); MIC (Enterococcus faecalis [25]): 2 µg/mL (≈ 4.73 µM); fold change (FC) (Escherichia coli [26]): 0; fold change (FC) (Pseudomonas aeruginosa [27]): 0; MIC (Enterococcus faecium): 2 µg/mL (≈ 4.73 µM)
